Reference: PMC3967199 (Scientific Reports, 2014)
Like-named read-outs stand apart in the source and are kept apart here.

How the values were obtained:
[1] = system: H1299 and H460 xenografts; type: in vivo, NOD/SCID mice
[2] = system: human NSCLC tumor samples; assay: Tumor microarray binding of Peptide-SAQdot 605; details: of 59 human NSCLC tumor samples; 10 nM Peptide-SAQdot 605, 30 minutes
Method in brief: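 Commercial paraffin lung cancer tissue microarray; dewaxed, antigen retrieval in 10 mM citrate pH 6.0 at 65°C for 10 min, blocked in PBS + 2.5% BSA. Stained with peptide conjugated 1:1 to streptavidin-Qdot605 in 50% PBS/50% RPMI with 2.5% bovine serum. Washed, DAPI-mounted, three areas imaged per sample. Red Qdot signal compared against green-channel autofluorescence; scored by five independent scientists.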

MCF7 cells = assay: Peptide-SAQdot605 binding, fluorescence microscopy; type: cell-based

| Sequence | Tumor specificity in vivo ([1]; acetylated peptide) | Tumor uptake of non-acetylated peptide ([1]; free amino-terminus, before acetylation) | Samples scored positive for peptide binding [2] [%] | Binding of peptide-SAQdot605 (MCF7 cells) | H460 tumor/H1299 tumor ([1]; animal shown, 24 h) [fold] | H460 tumor/lung ([1]; animal shown, 24 h) [fold] | H460/lung ([1]; average of mice (± SEM in text), i.v., ex vivo, 24 h) | H460 tumor/H1299 tumor ([1]; average of mice, i.v., ex vivo, 24 h) |
| --- | --- | --- | --- | --- | --- | --- | --- | --- |
| FHAVPQSFYTAP [HCC15.2] | accumulates in both H1299 and H460 tumors | No tumor uptake | 24 |  |  |  |  |  |
| EAMNSAEQSAAVVQWEKRRI [Peptide H460.1] |  |  |  | specific binding | 8 | 15 | 14 ± 6.5 | 27 |
